The full list was thinned out, with hits kept by preference.
Insulin prom act: TRM-6 insulin promoter activation. TRM-6 cells (human fetal islet line), insulin promoter eGFP reporter, imaging; plate-scaled: unstimulated 0, stimulated control 100. activation, % at 2 µM. 130,000 compounds, 0.81% hits. AID 1296;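 active means activation at 2 µM above a set limit, confirmed on inspection of the cell images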;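 further: share of cells whose green reporter signal exceeds an intensity cutoff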
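Material: TRM-6 insulin promoter–eGFP reporter cells. Buffer or medium: Low-glucose (5.5 mM) medium with tamoxifen. Probe or stimulus: tamoxifen at 0.75 µM added at seeding for reporter induction. Times: tamoxifen pre-incubation 15 h overnight, then compound exposure 48 h at 37 °C. Detection: high-content imaging of fixed cells with Hoechst nuclear stain.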
Starred values were filed as active, the others as inactive; [ ] = another dose, or the depositor's remark.

SMILES	Insulin prom act
O=C(Nn1cnnc1)c1cccc(S(=O)(=O)N2CCOCC2)c1	7
N#C/C(=C/c1ccc(N2CCCCC2)o1)C(=O)Nc1ccc(Cl)cc1	270*
CCOC(=O)N1CCN(C(=O)CCNS(=O)(=O)c2ccc3c(c2)c(=O)n(C)c(=O)n3C)CC1	293*
Fc1cc(F)cc(NC(=S)Nc2ccccc2N2CCOCC2)c1	-9
CCCCC(=O)Nc1nc2ccc(C(=O)OC)cc2s1	0
Cc1ccc(CN(Cc2ccco2)S(=O)(=O)c2ccc(S(=O)(=O)NCC3CCCO3)cc2)cc1 (configuration not stated)	0
COc1ccc(N2CCN(C(=O)CCNC(=O)c3ccccc3)CC2)cc1	-5
O=c1c(-c2nnc(SCc3ccc(Cl)c(Cl)c3)o2)cccn1Cc1ccccc1	-4
CC(=O)COC(=O)c1cccc(N2C(=O)C3C4C=CC(C4)C3C2=O)c1 (configuration not stated)	-12
Cc1ccc(-c2nnn(CC(=O)N(c3cccc(F)c3)C(C(=O)NC3CCCC3)c3ccco3)n2)o1 (configuration not stated)	4
COc1ccc(-c2cc(C(F)(F)F)c(C#N)c(SCC(=O)Nc3ccc(C)cc3)n2)cc1	8
CC1CCN(C(=O)CSc2nncn2C)CC1	3
COc1cc(/C=C(\C#N)C(=O)Nc2cc(C(F)(F)F)ccc2Cl)ccc1OCC(=O)Nc1cccc(C(F)(F)F)c1	0
O=C(OCc1ccccc1)N1CCOCCOCCN(C(=O)OCc2ccccc2)CCOCCOCC1	0
Cn1c(=O)c(NC2CCCCC2)c2c3c(cccc31)C(=O)c1ccccc1-2	567*
CSc1ccc(/C=N/NC(=O)c2ccc(C)c(C)c2)cc1	8
CCOC(=O)C1(Cc2ccccc2)CCN(Cc2ccon2)CC1	7
CC1=CC(C)(C)N(C(=O)CSc2nncn2C)c2ccccc21	631*
COc1ccc(/C=C/c2ccncc2)cc1	-8
CCC(C)c1ccccc1OCCn1ccnc1 (configuration not stated)	-4
O=C(Cn1c(-c2cscn2)nc2ccccc21)Nc1ccccc1F	0
O=[N+]([O-])c1ccc(Cl)c(/C=N/NC(=S)Nc2ccccc2)c1	5
CC1=NN(c2ccccc2)C(=O)/C1=C\N1CC(C)OC(C)C1 (configuration not stated)	-3
S=C1NCCOCCNC(=S)NCCOCCOCCOCCN1	6
c1cnc(N2CCN(Cc3ccc4c(c3)OCO4)CC2)nc1	314*
SMILES	Insulin prom act
O=C(NCc1ccccn1)C(C(=O)c1ccc(F)cc1)n1ccccc1=O (configuration not stated)	1
O=C(NCc1cccc(F)c1)c1noc2c1CCCC2	257*
CCOc1ccc(N(CC(=O)Nc2ccccc2C(=O)NCc2ccco2)S(C)(=O)=O)cc1	-3
O=C(CCOc1ccccc1F)N1CCN(c2ccccc2O)CC1	0
COCc1nnc(N)s1	6
O=C1CCCC2=C1C(c1ccccc1)CC(=O)N2c1ccccc1 (configuration not stated)	182*
COc1ccc2[nH]c(=O)c(CN(Cc3nnnn3Cc3ccc(F)cc3)CC3CCCO3)cc2c1 (configuration not stated)	118
Cc1ccccc1Nc1ncccc1C(=O)N1CCOCC1	0
CCCCCCNCc1c(F)cccc1Cl	-9
COC(=O)c1sccc1-n1cccc1C(=O)C(=O)N1CC(C)OC(C)C1 (configuration not stated)	329
O=C(Nc1cc(C(F)(F)F)ccc1N1CCOCC1)c1c(F)c(F)c(F)c(F)c1F	333
O=C(OCC(=O)c1c[nH]c2ccccc12)c1cc2ccccc2cc1O	0
CSc1nsc(/C=C/Nc2ccc(C)c(C)c2)c1C#N	669*
Cc1nc(N2CCC(C)CC2)c2c(C)c(C(=O)Nc3ccccc3C(F)(F)F)sc2n1	117
COc1ccc(C(=O)/C=C/Nc2cccc(O)c2)cc1	80*
CC(=O)N(c1ccc(C(C)C)cc1)C1C=CS(=O)(=O)C1 (configuration not stated)	3
O=C(Nc1ccc2nc3n(c(=O)c2c1)CCCC3)c1cccc([N+](=O)[O-])c1	0
CCCCc1nnc(SCCSc2nnc(CCCC)n2N)n1N	283
COc1ccc(CNc2nc3nc4c(c(=O)n3[nH]2)CCC4)cc1	9
O=C(CSc1nnnn1C1CCCCC1)NCc1cccc(C(=O)O)c1	-3
COc1ccc(-c2c(C#N)c(N)nc3c2CCCC3)cc1OC	256
CC(=O)Nc1ccc(/C(C)=N/NS(=O)(=O)c2ccccc2)cc1	10
N/C(=N\c1nc2c(c(=O)[nH]1)CCC2)Nc1cccc2ccccc12	4
O=C(Nc1nccs1)c1cccc(S(=O)(=O)N2CCCCC2)c1	182
C=CCn1c(CNC(=O)c2ccco2)nnc1SCC(=O)c1ccccc1	255*
SMILES	Insulin prom act
CC(C)N1CC=C2C(C#N)=C(N)C(C#N)(C#N)[C@H](c3ccoc3)[C@H]2C1	161*
CCOc1ccc([N+](=O)[O-])c(N)c1	-3
C=CCN1C=CC(=C/C=C(/C#N)C(=O)OCC)C=C1	163*
O=C(Nc1ccc(Oc2cccnc2)cc1)c1ccccc1F	-3
C=CCc1c(C)[nH]c(=O)[nH]c1=O	-78
CCOC(=O)N1CCN(C2OC(=O)c3ccccc32)CC1 (configuration not stated)	459*
O=C(Nc1nccs1)c1cccc(NC(=O)c2ccco2)c1	-93
Cc1c(Cl)cccc1NCC(=O)NN=C1CCCC1	337*
COc1ccc(NS(=O)(=O)c2ccc(N3CCCC3)c(NC(=S)Nc3cccc(S(=O)(=O)N(C)C)c3)c2)cc1	8
COc1ccc([N+](=O)[O-])cc1NC(=O)CSc1nc(C)c(C)c(C)n1	-3
CCOC(=O)N1CCN(c2c(NCCN(C)Cc3ccccc3)c(=O)c2=O)CC1	0
CCc1ccc(NC(=O)N(CCN2CCOCC2)Cc2ccc3c(c2)CCCN3CC)cc1	-8
Cc1ccccc1N(CC(N)=O)S(C)(=O)=O	-10
Cc1c(=O)n(OCc2cccc(F)c2)c2ccccc2[n+]1[O-]	132*
CN(C)c1nnc(-c2ccc(Cl)cc2)o1	-6
CSc1nsc(SC)c1C(=O)Nc1ccc(C)cc1	5
Cn1c(CCc2ccccc2)nnc1SCC(=O)N1CCOCC1	322
O=C1NCC(COc2ccc(Cl)cc2)O1 (configuration not stated)	0
Cc1ccc(/C=N/NC(=O)c2cc(C3CC3)nc3ccccc23)o1	7
COCc1cc(C)nc(SCC[N+](C)(C)CC(=O)Nc2ccccc2)c1C#N	8
COc1cccc(N2CCN(C3CC(=O)N(c4ccc(F)c(Cl)c4)C3=O)CC2)c1 (configuration not stated)	-10
COc1ccc(-c2nn(C)c(=O)c3ccccc23)cc1CNC(=O)NC1CCCCC1	0
Cc1ccc(S(=O)(=O)N2CCOCC2)cc1C(=O)Nc1c(C)n(C)n(-c2ccccc2)c1=O	8
COc1ccc2c(c1)c(=O)c(C(=O)c1ccccc1)cn2Cc1ccc(C)cc1	-7
Cc1ccc(NC(=O)/C=C/c2ccc([N+](=O)[O-])s2)c(C)c1	179

Screening data (PubChem BioAssay)
